Values belong to the molecule of their own block, whether it stands above or below them.
Experiments:
Assay type in all cases: physicochemical
[1] = Evaluated for ionization constant (pKa2) by titrations performed in presence of MeOH solvent at a dielectric constant of 56; details: MeOH cosolvent, dielectric constant 56; read-out: pKa2
Procedure, shortened: (§1)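 pH-metric titration in mixed water/cosolvent media (MeOH or EtOH, depending on the ligand) at several cosolvent proportions, each proportion setting the dielectric constant. Electrode calibrated with pH 7.00 phosphate buffer and standardized after a blank titration by a nonlinear semiempirical fit. Readings were converted to pcH to give concentration-scale constants.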

[2] = Evaluated for ionization constant (pKa2) by titrations performed using method of Yasuda and Shedlovsky; details: read-out: pKa2
Procedure, shortened: (§2)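 Aqueous constants were extrapolated by the Yasuda–Shedlovsky method from pH-metric titrations run at several MeOH or EtOH cosolvent levels. Electrode calibrated with pH 7.00 phosphate buffer and standardized after a blank titration. Values are expressed on the pcH (-log[H+]) concentration scale.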

[3] = Evaluated for ionization constant (pKa3) by titrations performed in presence of MeOH solvent at a dielectric constant of 62; details: MeOH cosolvent; read-out: pKa3; procedure, shortened: as §1
[4] = Evaluated for ionization constant (pKa1) by titrations performed in absence of a cosolvent at a dielectric constant of 78; details: no cosolvent, dielectric constant 78; read-out: pKa1
[5] = Evaluated for ionization constant (pKa2) by titrations performed in presence of MeOH solvent at a dielectric constant of 62; details: MeOH cosolvent, dielectric constant 62; read-out: pKa2; procedure, shortened: as §1
[6] = Evaluated for ionization constant (pKa2) by titrations performed in absence of cosolvent and at a dielectric constant of 78; details: no cosolvent, dielectric constant 78; read-out: pKa2
[7] = Evaluated for ionization constant (pKa4) by titrations performed in presence of MeOH solvent at a dielectric constant of 56; details: MeOH cosolvent; read-out: pKa4; procedure, shortened: as §1
[8] = Evaluated for ionization constant (pKa5) by titrations performed in presence of MeOH solvent at a dielectric constant of 56; details: MeOH cosolvent; read-out: pKa5
Procedure, shortened: (§3)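 Potentiometric pH titration. The electrode is calibrated with pH 7.00 phosphate buffer. A blank titration before each set standardizes the electrode by a nonlinear semiempirical equation, and readings are converted to the concentration scale pcH = −log[H+]. Runs use varying amounts of MeOH or EtOH cosolvent, and aqueous pKa values are extrapolated by the Yasuda–Shedlovsky method. Low pKa values (pH < 2) are determined by spectrophotometric titration.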

[9] = Evaluated for ionization constant (pKa5) by titrations performed using the method of Yasuda and Shedlovsky; details: read-out: pKa5; procedure, shortened: as §3
[10] = Evaluated for ionization constant (pKa4) by titrations performed in presence of MeOH solvent at a dielectric constant of 49; details: MeOH cosolvent; read-out: pKa4; procedure, shortened: as §1
[11] = Partition coefficient (logP) (chloroform)
Procedure, shortened: (§4)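 Free-ligand partition coefficients are measured by the pH-metric technique. This uses two linked titrations: a normal aqueous titration, then a two-phase titration in the presence of the partition solvent.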

[12] = Evaluated for ionization constant (pKa3) by titrations performed in presence of MeOH solvent at a dielectric constant of 56; details: MeOH cosolvent; read-out: pKa3; procedure, shortened: as §1
[13] = Partition coefficient (logP) (cyclohexane); procedure, shortened: as §4
[14] = Evaluated for ionization constant (pKa5) by titrations performed in presence of MeOH solvent at a dielectric constant of 49; details: MeOH cosolvent; read-out: pKa5; procedure, shortened: as §3
[15] = Evaluated for ionization constant (pKa3) by titrations performed in absence of cosolvent and at a dielectric constant of 78; details: no cosolvent; read-out: pKa3
[16] = Evaluated for ionization constant (pKa4) by titrations performed using the method of Yasuda and Shedlovsky; details: read-out: pKa4; procedure, shortened: as §3
[17] = Evaluated for ionization constant (pKa3) by titrations performed using the method of Yasuda and Shedlovsky; details: read-out: pKa3; procedure, shortened: as §2
[18] = Evaluated for ionization constant (pKa4) by titrations performed in presence of MeOH solvent at a dielectric constant of 78; details: MeOH cosolvent; read-out: pKa4
[19] = Evaluated for ionization constant (pKa5) by titrations performed in presence of MeOH solvent at a dielectric constant of 62; details: MeOH cosolvent; read-out: pKa5; procedure, shortened: as §3
[20] = Evaluated for ionization constant (pKa4) by titrations performed in presence of MeOH solvent at a dielectric constant of 62; details: MeOH cosolvent; read-out: pKa4; procedure, shortened: as §1
[21] = Evaluated for ionization constant (pKa2) by titrations performed in presence of MeOH solvent at a dielectric constant of 49; details: MeOH cosolvent, dielectric constant 49; read-out: pKa2; procedure, shortened: as §1
[22] = Partition coefficient (logP); details: octanol/water; procedure, shortened: as §4
[23] = Evaluated for ionization constant (pKa3) by titrations performed in presence of MeOH solvent at a dielectric constant of 49; details: MeOH cosolvent; read-out: pKa3; procedure, shortened: as §1
[24] = Evaluated for ionization constant (pKa6) by titrations performed using the method of Yasuda and Shedlovsky; details: read-out: pKa6; procedure, shortened: as §3
[25] = Evaluated for ionization constant (pKa4) by titrations performed in the presence of MeOH at a dielectric constant of 49; details: MeOH cosolvent; read-out: pKa4; procedure, shortened: as §1
[26] = Evaluated for ionization constant (pKa2) by titrations performed in the presence of MeOH at a dielectric constant of 56; details: MeOH cosolvent, dielectric constant 56; read-out: pKa2; procedure, shortened: as §1
[27] = Evaluated for ionization constant (pKa3) by titrations performed in the presence of MeOH at a dielectric constant of 49; details: MeOH cosolvent; read-out: pKa3; procedure, shortened: as §1
[28] = Evaluated for ionization constant (pKa5) by titrations performed in the presence of MeOH at a dielectric constant of 62; details: MeOH cosolvent; read-out: pKa5; procedure, shortened: as §3
[29] = Evaluated for ionization constant (pKa6) by titrations performed in the presence of MeOH at a dielectric constant of 56; details: MeOH cosolvent, dielectric constant 56; read-out: pKa6; procedure, shortened: as §3
[30] = Evaluated for ionization constant (pKa4) by titrations performed in the presence of MeOH at a dielectric constant of 56; details: MeOH cosolvent, dielectric constant 56; read-out: pKa4; procedure, shortened: as §1
[31] = Evaluated for ionization constant (pKa6) by titrations performed in the presence of MeOH at a dielectric constant of 49; details: MeOH cosolvent, dielectric constant 49; read-out: pKa6; procedure, shortened: as §3
[32] = Evaluated for ionization constant (pKa2) by titrations performed in the absence of cosolvent and at a dielectric constant of 78; details: no cosolvent, dielectric constant 78; read-out: pKa2
[33] = Evaluated for ionization constant (pKa5) by titrations performed in the presence of MeOH at a dielectric constant of 56; details: MeOH cosolvent; read-out: pKa5; procedure, shortened: as §3
[34] = Evaluated for ionization constant-1 (pKa1) by titrations performed in absence of a cosolvent at a dielectric constant of 78; details: no cosolvent, dielectric constant 78; read-out: pKa1; procedure, shortened: as §3
[35] = Evaluated for ionization constant (pKa3) by titrations performed in the presence of MeOH at a dielectric constant of 62; details: MeOH cosolvent; read-out: pKa3; procedure, shortened: as §1
[36] = Evaluated for ionization constant (pKa3) by titrations performed in the absence of a cosolvent and at a dielectric constant of 78; details: no cosolvent; read-out: pKa3
[37] = Evaluated for ionization constant (pKa4) by titrations performed in the presence of MeOH at a dielectric constant of 62; details: MeOH cosolvent; read-out: pKa4; procedure, shortened: as §1
[38] = Evaluated for ionization constant (pKa4) by titrations performed in the absence of a cosolvent and at a dielectric constant of 78; details: no cosolvent; read-out: pKa4
[39] = Evaluated for ionization constant (pKa3) by titrations performed in the presence of MeOH at a dielectric constant of 56; details: MeOH cosolvent; read-out: pKa3; procedure, shortened: as §1
[40] = Evaluated for ionization constant (pKa5) by titrations performed in the presence of MeOH at a dielectric constant of 49; details: MeOH cosolvent; read-out: pKa5; procedure, shortened: as §3
[41] = Evaluated for ionization constant (pKa6) by titrations performed in the presence of MeOH at a dielectric constant of 62; details: MeOH cosolvent, dielectric constant 62; read-out: pKa6; procedure, shortened: as §3
[42] = Evaluated for ionization constant (pKa5) by titrations performed in absence of cosolvent and at a dielectric constant of 78; details: no cosolvent; read-out: pKa5; procedure, shortened: as §3
[43] = Evaluated for ionization constant (pKa4) by titrations performed in the presence of EtOH at a dielectric constant of 63; details: EtOH cosolvent; read-out: pKa4; procedure, shortened: as §1
[44] = Evaluated for ionization constant (pKa4) by titrations performed in absence of cosolvent and at a dielectric constant of 78; details: no cosolvent; read-out: pKa4
[45] = Evaluated for ionization constant (pKa2) by titrations performed in the presence of EtOH at a dielectric constant of 63; details: EtOH cosolvent, dielectric constant 63; read-out: pKa2; procedure, shortened: as §1
[46] = Evaluated for ionization constant (pKa1) by titrations performed in absence of cosolvent and at a dielectric constant of 78; details: no cosolvent, dielectric constant 78; read-out: pKa1
[47] = Evaluated for ionization constant (pKa3) by titrations performed in the presence of EtOH at a dielectric constant of 63; details: EtOH cosolvent; read-out: pKa3; procedure, shortened: as §1

pKa [1]: 12.1
pKa [2]: 11.5
pKa [3]: 7.56
pKa [4]: 12.1
pKa [5]: 11.8
pKa [6]: 10.9
pKa [7]: 2.77
pKa [8]: 0.97
pKa [9]: 1.3
pKa [10]: 2.94
logP [11]: -0.29
pKa [12]: 7.48
logP [13]: < -2
pKa [14]: 0.9
pKa [15]: 7.67
pKa [16]: 2.49
pKa [17]: 7.68
pKa [18]: 2.61
pKa [19]: 1.15
pKa [20]: 2.68
pKa [21]: 12.2
logP [22]: 0.5
pKa [23]: 7.41
SMILES: COC(=O)CN(CCN(CC(=O)[O-])Cc1ccccc1O)Cc1ccccc1O.[Na+]

pKa [24]: 0.92
pKa [25]: 4.71
pKa [26]: 12.5
pKa [27]: 8.37
pKa [28]: 2.25
pKa [29]: 1.11
pKa [30]: 4.57
pKa [31]: 1.18
pKa [9]: 1.62
pKa [32]: 11.1
pKa [33]: 2.34
logP [11]: < -2
pKa [34]: 12.9
logP [13]: < -2
pKa [35]: 8.36
pKa [36]: 8.34
pKa [37]: 4.58
pKa [16]: 4.58
pKa [17]: 8.36
pKa [38]: 4.61
pKa [39]: 8.36
logP [22]: 0.16
pKa [40]: 2.72
pKa [41]: 1.05
SMILES: O=C(O)CN(CCN(CC(=O)O)Cc1ccccc1O)Cc1ccccc1O

pKa [42]: 0.9
pKa [43]: 2.75
pKa [44]: 2.91
pKa [6]: 10.9
pKa [45]: 11.4
pKa [46]: 12.3
logP [11]: 0.18
logP [13]: -1.3
pKa [15]: 7.64
pKa [47]: 7.5
logP [22]: 1.15
SMILES: CCOC(=O)CN(CCN(CC(=O)[O-])Cc1ccccc1O)Cc1ccccc1O.[Na+]

From ChEMBL document CHEMBL1133005, “Improving the oral bioavailability of the iron chelator HBED by breaking the symmetry of the intramolecular H-bond network” (J Med Chem, 2000)
